Assay results as given in ChEMBL document CHEMBL3352408, “Karwinaphthopyranones from the fruits of Karwinskia parvifolia and their cytotoxic activities” (J Nat Prod, 2014).

What was measured:
HeLa = test: Cytotoxicity against human HeLa cells after 72 hrs by MTT assay; type: functional, cell-based
Summary of the method: (§1)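 MTT read-out of cell viability, with etoposide as positive control. Cell origins: A549, human lung carcinoma; HeLa, cervical cancer; ZR-7530, breast cancer; HCT-15, colon cancer; U373, brain cancer; Hep G2, liver cancer. Potency reported as half-maximal growth inhibitory concentration (IC50).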

A549 = test: Cytotoxicity against human A549 cells after 72 hrs by MTT assay; type: functional, cell-based; settings: A549, 72 h; summary of the method: as §1
[1] = Cytotoxicity against human ZR-7530 cells after 72 hrs by MTT assay; type: functional, cell-based; settings: ZR-75-30, 72 h; summary of the method: as §1
[2] = Cytotoxicity against human HCT15 cells after 72 hrs by MTT assay; type: functional, cell-based; settings: HCT-15, 72 h; summary of the method: as §1
HepG2 = test: Cytotoxicity against human HepG2 cells after 72 hrs by MTT assay; type: functional, cell-based; settings: HepG2, 72 h; summary of the method: as §1
[3] = Cytotoxicity against human U373 cells after 72 hrs by MTT assay; type: functional, cell-based, U-373MG ATCC; settings: U373 MG; summary of the method: as §1

Row | Compound | IC50 (HeLa) [µM] | IC50 (A549) [µM] | IC50 [1] [µM] | IC50 [2] [µM] | IC50 (HepG2) [µM] | IC50 [3] [µM]
1 | COc1cccc2c1C(=O)C1=C(C[C@H](C)O[C@@H]1C)C2(OC)c1ccc2cc3c(c(O)c2c1O)C(=O)C[C@@](C)(O)C3 (stereo partly specified) | > 10 | > 10 | 5.5 | 4.6 | 4.6 | > 10
2 | COc1cc(OC)c2c(O)c(C(C)=O)c(C)cc2c1 | > 10 | > 10 | > 10 | > 10 | 9.6 | > 10
3 | C[C@@]1(O)CC(=O)c2c(cc3ccc(-c4c5c(c(O)c6c(O)cccc46)C(=O)C[C@@](C)(O)C5)c(O)c3c2O)C1 | 4.9 | > 10 | 5.8 | 4.9 | > 10 | > 10
4 | Cc1cc(O)c2c(c1)Cc1ccc(C3c4cccc(O)c4C(=O)c4c(O)cc(C)cc43)c(O)c1C2=O (stereo unspecified) | > 10 | > 10 | 9.6 | > 10 | > 10 | > 10
5 | COc1cc(C)cc2c1C(=O)c1c(O)cccc1C2=O | > 10 | > 10 | > 10 | > 10 | 9.3 | > 10
6 | COc1cc([C@@H]2c3cc4c(cc3[C@@H](O[C@@H]3O[C@@H]5CO[C@@H](C)O[C@H]5[C@H](O)[C@H]3O)[C@H]3COC(=O)[C@H]23)OCO4)cc(OC)c1O [ETOPOSIDE] | 3.4 | 9.3 | 2.5 | 4.6 | 3.6 | 8.5
